Laboratory results from ChEMBL document CHEMBL4627246, “Pyroglutamide-Based P2X7 Receptor Antagonists Targeting Inflammatory Bowel Disease” (J Med Chem, 2020).
pIC50, pKi: −log10 of the molar value. Active and inactive are the calls of the source. The rule behind the calls is not given here.

Columns and labels:
[1] = target: T1, P2X purinoceptor 7 (Homo sapiens) (UniProt Q99572); test: Inhibition of human P2X7 expressed in human HEK293 cells assessed as reduction in BzATP-stimulated TO-PRO-3 incorporation at 10 uM preincubated with compound and TO-PRO-3 for 15 mins prior to BzATP addition and measured after 1 hr by Fluo-3AM dye based flow cytometry relative to control; type: cell-based
T1 sequence (whole entry): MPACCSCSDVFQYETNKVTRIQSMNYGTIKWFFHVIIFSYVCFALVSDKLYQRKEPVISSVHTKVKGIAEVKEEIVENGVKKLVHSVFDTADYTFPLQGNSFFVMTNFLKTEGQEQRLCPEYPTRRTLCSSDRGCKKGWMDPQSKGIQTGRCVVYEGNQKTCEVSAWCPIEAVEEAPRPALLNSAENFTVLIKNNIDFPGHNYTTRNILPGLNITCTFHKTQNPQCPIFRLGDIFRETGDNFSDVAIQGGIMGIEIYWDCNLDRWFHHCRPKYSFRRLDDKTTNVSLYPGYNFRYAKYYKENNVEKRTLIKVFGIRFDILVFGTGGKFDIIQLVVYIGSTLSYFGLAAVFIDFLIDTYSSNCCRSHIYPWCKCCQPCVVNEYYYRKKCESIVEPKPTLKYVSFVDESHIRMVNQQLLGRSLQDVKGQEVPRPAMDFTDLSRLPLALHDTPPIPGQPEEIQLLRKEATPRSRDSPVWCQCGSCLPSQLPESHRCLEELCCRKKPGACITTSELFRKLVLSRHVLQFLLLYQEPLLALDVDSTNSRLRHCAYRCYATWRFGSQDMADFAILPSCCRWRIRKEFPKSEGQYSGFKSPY
How it was run: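 HEK-293 cells overexpressing human P2RX7 loaded with Fluo-3 AM, then incubated with TO-PRO-3 (large pore uptake) and propidium iodide (viability) plus compound (10⁻⁵ M single point) for 15 min before BzATP 100 µM. After 1 h, flow cytometry; percentage of Fluo-3/TO-PRO-3 double-positive cells calculated. Mean of n ≥ 2 with positive control.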

[2] = Solubility of compound in saline at 1mg/ml; type: physicochemical; conditions: buffer
[3] = Metabolic stability in human liver microsomes assessed as half life at 0.2 mg/ml incubated for 60 mins by UPLC/MS-MS analysis; type: ADME, Microsome
[4] = Metabolic stability in human liver microsomes assessed as intrinsic clearance at 0.2 mg/ml incubated for 60 mins by UPLC/MS-MS analysis; type: ADME, Microsome; conditions: read-out: CLH
[5] = target: T1, P2X purinoceptor 7 (Homo sapiens); test: Antagonist activity at P2X7R in human THP1 cells assessed as inhibition of LPS and BzATP-induced ROS production at 10^-5 mol/L pretreated with compound followed by LPS/BzATP addition and measured up to 5 hrs by kinetic chemiluminescence based fluorometric analysis; type: cell-based; conditions: THP-1
How it was run: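 PMA-differentiated THP-1 macrophages (10^5 cells) in RPMI 1640 + 10% FBS pretreated with antagonist at 10^-5 mol/L, then LPS 10 μmol/L plus BzATP 70 μmol/L at 37 °C, 5% CO2; horseradish peroxidase (50 μg/mL) and luminol (50 μM) mixture added, chemiluminescence read on a fluorometer; cell-free H2O2 serves as positive control.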

P2X purinoceptor 7 = target: T2, P2X purinoceptor 7 (Homo sapiens, UniProt Q99572); test: Displacement of [3H]-A804598 from human P2X7 expressed in human HEK293 cell membrane incubated for 1 hr by microplate scintillation counting method; type: cell membranes
T2 sequence (Q99572 whole entry): T1 sequence (whole entry)

[6] = target: T1, P2X purinoceptor 7 (Homo sapiens); test: Antagonist activity at P2X7 receptor in human THP-1 cells assessed as inhibition of LPS and BzATP-induced IL-1beta production at 10^-5 mol/L pretreated with compound followed by LPS/BzATP addition and measured after 2 to 6 hrs by ELISA; type: cell-based
How it was run: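 THP-1 monocytes grown in RPMI 1640 + 10% FCS, differentiated to macrophages with PMA (100nM); 10^6 cells pretreated with antagonist at 10^-5 mol/L, then exposed to LPS 10 μmol/L plus BzATP 70 μmol/L at 37 °C, 5% CO2; IL1β quantified by ELISA in samples at 2, 4 and 6 h; mean ± SD, significance P<0.05.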

[7] = Drug metabolism in mouse measured after 40 mins; type: ADME; conditions: read-out: Drug metabolism
[8] = target: T1, P2X purinoceptor 7 (Homo sapiens); test: Antagonist activity at P2X7 receptor in human THP-1 cells assessed as inhibition of LPS and BzATP-induced IL-1beta production at 10^-6 mol/L pretreated with compound followed by LPS/BzATP addition and measured after 2 to 6 hrs by ELISA; type: cell-based; conditions: TDE = time-dependent effect
How it was run: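 PMA (100nM)-differentiated THP-1 macrophages (RPMI 1640, 10% FCS), 10^6 cells, pretreated with antagonist at […], then challenged with LPS 10 μmol/L and BzATP 70 μmol/L at 37 °C, 5% CO2; IL1β measured by ELISA, including the 6 h point; mean ± SD, P<0.05 significant.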

[9] = Metabolic stability in human hepatocytes; type: ADME, cell-based, Hepatocyte
[10] = target: T1, P2X purinoceptor 7 (Homo sapiens); test: Antagonist activity at P2X7R in human THP1 cells assessed as inhibition of LPS and BzATP-induced IL-1beta expression by measuring increase in proIL-1beta expression in cell supernatant extract at 10^-6 mol/L pretreated with compound followed by LPS/BzATP addition and measured after 6 hrs by Western blot analysis; type: cell-based; conditions: THP-1
[11] = target: T3, P2X purinoceptor 1 (Homo sapiens) (UniProt P51575); test: Antagonist activity at P2X1 receptor in human platelet assessed as inhibition of thrombin-induced platelet aggregation at 10 '-5 to 10^-6 mol/L pretreated with compound and LPS/BzATP for 10 mins followed by thrombin addition and measured for 8 mins by aggregometry analysis; type: cell-based
T3 sequence (whole entry): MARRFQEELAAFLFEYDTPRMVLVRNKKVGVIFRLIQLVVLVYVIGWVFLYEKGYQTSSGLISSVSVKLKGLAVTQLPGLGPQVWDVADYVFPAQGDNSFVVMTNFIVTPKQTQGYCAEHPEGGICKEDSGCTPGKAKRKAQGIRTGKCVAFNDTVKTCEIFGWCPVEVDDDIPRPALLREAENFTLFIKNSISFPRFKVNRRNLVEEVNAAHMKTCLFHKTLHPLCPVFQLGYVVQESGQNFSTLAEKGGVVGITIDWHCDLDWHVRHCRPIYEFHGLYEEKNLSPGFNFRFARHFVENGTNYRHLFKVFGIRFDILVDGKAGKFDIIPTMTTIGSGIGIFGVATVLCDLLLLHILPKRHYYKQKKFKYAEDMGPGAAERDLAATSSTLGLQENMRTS

[12] = target: T1, P2X purinoceptor 7 (Homo sapiens); test: Antagonist activity at P2X7R in human THP1 cells assessed as inhibition of LPS and BzATP-induced mature form of IL-1beta expression in cells supernatant at 10^-6 mol/L pretreated with compound followed by LPS/BzATP addition and measured after 2 to 6 hrs by Western blot analysis; type: cell-based; conditions: THP-1
HEK293 = test: Cytotoxicity against human HEK293 cells assessed as reduction in cell viability at 10^-5 mol/L incubated for 72 hrs; type: cell-based; conditions: hek293, 72 h, 10 µM
How it was run: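 Wild-type and P2RX7-transfected HEK293 cells exposed to compound for 72 hours; viability compared against untreated control.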

O=C(Nc1ccc(Cl)cc1Cl)[C@@H]1CCC(=O)N1Cc1ccccc1Cl
inhibition [1]: 0%

CCCCCCN1C(=O)[C@@H]2CCC(=O)N2C1N(C)C (stereo partly specified)
inhibition [1]: 0%

CCCCCCN1C(=O)[C@@H]2C/C(=C\N(C)C)C(=O)N2C1N(C)C (stereo partly specified)
inhibition [1]: 0%

O=C(NCCc1ccccc1)[C@@H]1CCC(=O)N1Cc1ccc(Cl)cc1Cl
inhibition [1]: 0%

O=C(NCc1ccc(Cl)cc1Cl)[C@@H]1CCC(=O)N1Cc1ccccc1
inhibition [1]: 100%

O=C1N[C@H](C(=O)NCc2ccc(Cl)cc2Cl)C/C1=C/NCc1ccc(Cl)cc1Cl
inhibition [1]: 0%

O=C(NCC1CCCCC1)[C@@H]1CCC(=O)N1c1ccccc1
inhibition [1]: 0%

Cc1ccc(NC(=O)[C@@H]2CCC(=O)N2c2ccccc2)cc1
inhibition [1]: 0%

N#Cc1ccc(N2C(=O)CC[C@H]2C(=O)NCc2ccc(Cl)cc2Cl)cc1
inhibition [1]: 0%

O=C(NCc1ccc(Cl)cc1Cl)[C@@H]1CCC(=O)N1c1ccc(Cl)cc1Cl
inhibition [1]: 0%

CN1CCN(/C=C2\C[C@@H](C(=O)NCc3ccc(Cl)cc3Cl)N(c3cccs3)C2=O)CC1
inhibition [1]: 49%

O=C(NCc1ccc(Cl)cc1Cl)[C@@H]1CCC(=O)N1C(c1ccccc1)c1ccccc1
inhibition [1]: 0%

O=C1N[C@H](C(=O)NCc2ccc(Cl)cc2Cl)C/C1=C\N1CCOCC1
inhibition [1]: 56%

O=C(NCCc1ccc(Cl)cc1Cl)[C@@H]1CCC(=O)N1c1ccccc1
inhibition [1]: 0%

O=C(NCc1ccccc1Cl)[C@@H]1CCC(=O)N1c1ccccc1
inhibition [1]: 0%

COc1ccc(NC(=O)[C@@H]2C/C(=C\N(C)C)C(=O)N2)cc1
inhibition [1]: 0%

CN1C(=O)CC[C@H]1C(=O)NCc1cccc(C(F)(F)F)c1Cl [GSK1482160]
solubility [2]: Insoluble
inhibition [1]: 98%
half-life [3]: 800 min
microsomal CLint [4]: 2.8 µL/min/mg
inhibition [5]: Active
pIC50 (P2X purinoceptor 7): 6.48
pKi (P2X purinoceptor 7): 7.17
inhibition [6]: Active
metabolised at 40 min [7]: 4.4%
inhibition [8]: Tde
Stability [9]: Stable

O=C(NCc1ccc(Cl)cc1Cl)[C@@H]1CCC(=O)N1c1cccs1
inhibition [10]: Active
solubility [2]: Insoluble
Activity [11]: inactive
inhibition [1]: 98%
half-life [3]: 1.5 min
microsomal CLint [4]: 1070 µL/min/mg
inhibition [5]: Active
pIC50 (P2X purinoceptor 7): 6.14
pKi (P2X purinoceptor 7): 6.83
inhibition [12]: Active
inhibition [6]: Active
Activity (HEK293): Non-Toxic
metabolised at 40 min [7]: 100%
inhibition [8]: Tde
Stability [9]: Unstable

COc1ccc(N2C(=O)CC[C@H]2C(=O)NCc2ccc(Cl)cc2Cl)cc1
inhibition [1]: 0%

O=C1N[C@H](C(=O)NCc2ccc(Cl)cc2Cl)C/C1=N\O (stereo in doubt)
inhibition [1]: 52%

CN(C)/C=C1\C[C@H]2C(=O)N(Cc3ccc(Cl)cc3Cl)C(N(C)C)N2C1=O (stereo partly specified)
inhibition [1]: 24%

COc1ccc(N2C(=O)[C@@H]3C/C(=C\N(C)C)C(=O)N3C2N(C)C)cc1 (stereo partly specified)
inhibition [1]: 0%
